# Experimental data from ChEMBL document CHEMBL1143838, “Candida albicans and Candida dubliniensis respond differently to echinocandin antifungal agents in vitro” (2007).
# Assays:
# Format in all cases: functional
# Candida albicans [1] = assay: Antifungal activity against Candida albicans T25 after 24 hrs by EUCAST test
# In short: (§1)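 EUCAST broth microdilution with aqueous doubling dilutions of drug. Inoculum grown overnight at 30°C in NGY, then added to MOPS-buffered RPMI 1640 with 2% glucose at an initial 10^5 yeasts/ml. Incubated 35°C for 24 h. MICs taken from triplicate spectrophotometric dose-response data as 50% and 80% growth-reduction endpoints.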
# Candida dubliniensis [2] = assay: Antifungal activity against Candida dubliniensis ST after 24 hrs by EUCAST test
# In short: (§2)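 Yeasts were grown overnight at 30°C in NGY, then inoculated at 10^5 yeasts/ml initial concentration into MOPS-buffered RPMI 1640 with 2% glucose containing aqueous doubling dilutions of drug. Plates were held at 35°C for 24 h. MICs came from triplicate spectrophotometric dose-response data at 50% and 80% growth-reduction endpoints. Trailing meant a >100-fold gap between these endpoints; paradoxical meant regrowth ≥5% above the curve minimum.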
# Candida parapsilosis [3] = assay: Antifungal activity against Candida parapsilosis ATCC 22019 after 24 hrs by EUCAST test; conditions: Lodderomyces parapsilosis, ATCC 22019, 24 h; in short: as §2
# Candida albicans [4] = assay: Antifungal activity against Candida albicans SCS67023C after 24 hrs by CLSI M27-A test
# In short: (§3)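 CLSI M27-A broth microdilution with aqueous doubling dilutions of drug. Inoculum grown overnight at 30°C in NGY medium, then added to MOPS-buffered RPMI 1640 at an initial 10^3 yeasts/ml. Incubated 35°C for 24 h. MIC read visually as the lowest concentration giving a marked decrease in visible growth; paradoxical or trailing growth noted.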
# Candida dubliniensis [5] = assay: Antifungal activity against Candida dubliniensis B71507 after 24 hrs by EUCAST test; in short: as §2
# Candida albicans [6] = assay: Antifungal activity against Candida albicans Y109 after 24 hrs by CLSI M27-A test; in short: as §3
# Candida albicans [7] = assay: Antifungal activity against Candida albicans JIMS132203 after 24 hrs by EUCAST test; in short: as §1
# Candida albicans [8] = assay: Antifungal activity against Candida albicans B06-341 after 24 hrs by CLSI M27-A test; in short: as §3
# Candida dubliniensis [9] = assay: Antifungal activity against Candida dubliniensis SCS59662 after 24 hrs by CLSI M27-A test
# In short: (§4)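 Broth microdilution with echinocandins as aqueous doubling dilutions. Yeasts were grown overnight at 30°C in NGY and seeded at 10^3 yeasts/ml initial concentration in MOPS-buffered RPMI 1640, then incubated at 35°C for 24 h. The MIC was read visually as the lowest concentration giving a marked decrease in visible growth; paradoxical or trailing growth was noted.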
# Candida albicans [10] = assay: Antifungal activity against Candida albicans AM2003/0083 after 24 hrs by EUCAST test; in short: as §1
# Candida albicans [11] = assay: Antifungal activity against Candida albicans SCS68858 after 24 hrs by CLSI M27-A test; in short: as §3
# Candida dubliniensis [12] = assay: Antifungal activity against Candida dubliniensis Leic952 after 24 hrs by CLSI M27-A test; in short: as §4
# Candida albicans [13] = assay: Antifungal activity against Candida albicans B06-341 after 24 hrs by EUCAST test; in short: as §1
# Candida dubliniensis [14] = assay: Antifungal activity against Candida dubliniensis AMCC after 24 hrs by CLSI M27-A test; in short: as §3
# Candida dubliniensis [15] = assay: Antifungal activity against Candida dubliniensis SCS59662 after 24 hrs by EUCAST test; in short: as §2
# Candida albicans [16] = assay: Antifungal activity against Candida albicans NR3 after 24 hrs by CLSI M27-A test; in short: as §3
# Candida albicans [17] = assay: Antifungal activity against Candida albicans SC5314 after 24 hrs by EUCAST test; conditions: SC5314, 24 h; in short: as §1
# Candida albicans [18] = assay: Antifungal activity against Candida albicans JIMS132203 after 24 hrs by CLSI M27-A test; in short: as §3
# Candida albicans [19] = assay: Antifungal activity against Candida albicans CAI4RI after 24 hrs by CLSI M27-A test; in short: as §3
# Candida albicans [20] = assay: Antifungal activity against Candida albicans SCS68858 after 24 hrs by EUCAST test; in short: as §1
# Candida albicans [21] = assay: Antifungal activity against Candida albicans SCS140136P after 24 hrs by EUCAST test; in short: as §1
# Candida dubliniensis [22] = assay: Antifungal activity against Candida dubliniensis 910Aa after 24 hrs by CLSI M27-A test; in short: as §3
# Candida dubliniensis [23] = assay: Antifungal activity against Candida dubliniensis SCS65875C after 24 hrs by CLSI M27-A test; in short: as §4
# Candida albicans [24] = assay: Antifungal activity against Candida albicans JIMS146204 after 24 hrs by CLSI M27-A test; in short: as §3
# Candida dubliniensis [25] = assay: Antifungal activity against Candida dubliniensis 910Aa after 24 hrs by EUCAST test; in short: as §1
# Candida dubliniensis [26] = assay: Antifungal activity against Candida dubliniensis 75/043 after 24 hrs by CLSI M27-A test; in short: as §3
# Candida albicans [27] = assay: Antifungal activity against Candida albicans NR4 after 24 hrs by EUCAST test; in short: as §1
# Candida dubliniensis [28] = assay: Antifungal activity against Candida dubliniensis 90/033 after 24 hrs by EUCAST test; in short: as §1
# Candida parapsilosis [29] = assay: Antifungal activity against Candida parapsilosis ATCC 22019 after 24 hrs by CLSI M27-A test; conditions: Lodderomyces parapsilosis, ATCC 22019, 24 h; in short: as §4
# Candida albicans [30] = assay: Antifungal activity against Candida albicans JIMS101103 after 24 hrs by EUCAST test; in short: as §1
# Candida dubliniensis [31] = assay: Antifungal activity against Candida dubliniensis SCS17154969-1 after 24 hrs by CLSI M27-A test; in short: as §4
# Candida dubliniensis [32] = assay: Antifungal activity against Candida dubliniensis IK after 24 hrs by CLSI M27-A test; in short: as §4
# Candida dubliniensis [33] = assay: Antifungal activity against Candida dubliniensis SCSBB417709 after 24 hrs by CLSI M27-A test; in short: as §4
# Candida albicans [34] = assay: Antifungal activity against Candida albicans T28 after 24 hrs by EUCAST test; in short: as §1
# Candida dubliniensis [35] = assay: Antifungal activity against Candida dubliniensis SCS65875C after 24 hrs by EUCAST test; in short: as §2
# Candida albicans [36] = assay: Antifungal activity against Candida albicans T25 after 24 hrs by CLSI M27-A test; in short: as §3
# Candida dubliniensis [37] = assay: Antifungal activity against Candida dubliniensis KR after 24 hrs by EUCAST test; in short: as §2
# Candida albicans [38] = assay: Antifungal activity against Candida albicans HK04M102095 after 24 hrs by CLSI M27-A test; in short: as §3
# Candida dubliniensis [39] = assay: Antifungal activity against Candida dubliniensis SCSBB417709 after 24 hrs by EUCAST test; in short: as §2
# Candida dubliniensis [40] = assay: Antifungal activity against Candida dubliniensis J930936 after 24 hrs by CLSI M27-A test; in short: as §4
# Candida albicans [41] = assay: Antifungal activity against Candida albicans T32 after 24 hrs by CLSI M27-A test; in short: as §3
# Candida albicans [42] = assay: Antifungal activity against Candida albicans NR4 after 24 hrs by CLSI M27-A test; in short: as §3
# Candida dubliniensis [43] = assay: Antifungal activity against Candida dubliniensis FS after 24 hrs by EUCAST test; in short: as §2
# Candida dubliniensis [44] = assay: Antifungal activity against Candida dubliniensis Leic875 after 24 hrs by CLSI M27-A test; in short: as §4
# Candida dubliniensis [45] = assay: Antifungal activity against Candida dubliniensis J931021 after 24 hrs by EUCAST test; in short: as §2
# Candida dubliniensis [46] = assay: Antifungal activity against Candida dubliniensis FS after 24 hrs by CLSI M27-A test; in short: as §4
# Candida dubliniensis [47] = assay: Antifungal activity against Candida dubliniensis IK after 24 hrs by EUCAST test; in short: as §2
compound,measurement,setting,value
CC[C@H](C)C[C@H](C)CCCCCCCCC(=O)N[C@H]1C[C@@H](O)[C@@H](NCCN)NC(=O)[C@@H]2[C@@H](O)CCN2C(=O)[C@H]([C@H](O)CCN)NC(=O)[C@H]([C@H](O)[C@@H](O)c2ccc(O)cc2)NC(=O)[C@@H]2C[C@@H](O)CN2C(=O)[C@H]([C@@H](C)O)NC1=O [CASPOFUNGIN],MIC50,Candida albicans [1],8 µg/mL
same,MIC50,Candida dubliniensis [2],0.5 µg/mL
same,MIC50,Candida parapsilosis [3],1 µg/mL
same,MIC50,Candida albicans [4],0.5 µg/mL
same,MIC50,Candida dubliniensis [5],8 µg/mL
same,MIC50,Candida albicans [6],4 µg/mL
same,MIC50,Candida albicans [7],0.25 µg/mL
same,MIC50,Candida albicans [8],0.13 µg/mL
same,MIC50,Candida dubliniensis [9],0.5 µg/mL
same,MIC50,Candida albicans [10],0.25 µg/mL
same,MIC50,Candida albicans [11],0.5 µg/mL
same,MIC50,Candida dubliniensis [12],0.5 µg/mL
same,MIC50,Candida albicans [13],0.5 µg/mL
same,MIC50,Candida dubliniensis [14],0.5 µg/mL
same,MIC50,Candida dubliniensis [15],0.5 µg/mL
same,MIC50,Candida albicans [16],8 µg/mL
same,MIC50,Candida albicans [17],0.25 µg/mL
same,MIC50,Candida albicans [18],0.5 µg/mL
same,MIC50,Candida albicans [19],4 µg/mL
same,MIC50,Candida albicans [20],0.25 µg/mL
same,MIC50,Candida albicans [21],0.25 µg/mL
same,MIC50,Candida dubliniensis [22],0.5 µg/mL
same,MIC50,Candida dubliniensis [23],0.5 µg/mL
same,MIC50,Candida albicans [24],0.5 µg/mL
same,MIC50,Candida dubliniensis [25],0.25 µg/mL
same,MIC50,Candida dubliniensis [26],0.25 µg/mL
same,MIC50,Candida albicans [27],2 µg/mL
same,MIC50,Candida dubliniensis [28],16 µg/mL
same,MIC50,Candida parapsilosis [29],1 µg/mL
same,MIC50,Candida albicans [30],0.25 µg/mL
same,MIC50,Candida dubliniensis [31],0.5 µg/mL
same,MIC50,Candida dubliniensis [32],0.5 µg/mL
same,MIC50,Candida dubliniensis [33],0.5 µg/mL
same,MIC50,Candida albicans [34],0.13 µg/mL
same,MIC50,Candida dubliniensis [35],8 µg/mL
same,MIC50,Candida albicans [36],8 µg/mL
same,MIC50,Candida dubliniensis [37],0.25 µg/mL
same,MIC50,Candida albicans [38],0.5 µg/mL
same,MIC50,Candida dubliniensis [39],0.25 µg/mL
same,MIC50,Candida dubliniensis [40],0.5 µg/mL
same,MIC50,Candida albicans [41],0.25 µg/mL
same,MIC50,Candida albicans [42],2 µg/mL
same,MIC50,Candida dubliniensis [43],16 µg/mL
same,MIC50,Candida dubliniensis [44],0.5 µg/mL
same,MIC50,Candida dubliniensis [45],16 µg/mL
same,MIC50,Candida dubliniensis [46],0.5 µg/mL
same,MIC50,Candida dubliniensis [47],0.25 µg/mL
